Data from publication PMC3793015 (Journal of agricultural and food chemistry, 2013).
One block for each compound: values may come before it.

How the values were obtained:
Caco-2 cells = assay: Cellular uptake, metabolism and transport of α-MG on Transwell inserts; assay type: in vitro ADME, human; settings: 24 h after addition of α-MG, control cultures; nd: not detected
Summary of the method: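 Caco-2 cells were differentiated 21–25 days post-confluence on Transwell inserts. Compound (12 μM) in Tween 40 micelles was added apically for 24 h. Activated cultures had 5 ng/mL IL-1β for 4 h, then a PBS wash. Apical medium, basolateral medium and cell monolayer were collected separately and analysed by RP-HPLC for free and conjugated xanthones. Amounts are % of initial compound; mean ± SD, n ≥ 5.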

HepG2 cells = assay: Cellular uptake and metabolism of α-MG; assay type: in vitro ADME, human; settings: 24 h after addition of α-MG, control cultures; nd: not detected
Summary of the method: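 HepG2 monolayers, 2 days post-confluence, received 9.0 μM compound as a DMSO stock added to 10% FBS medium for 24 h. Activated cultures had 10 ng/mL TNF-α for 4 h and a PBS wash first. Medium and cells were collected separately, extracted and analysed by RP-HPLC for free and glucuronidated/sulfated xanthones. Quantification used retention time, UV spectrum and five-point standard curves, as % of initial amount; mean ± SD, n ≥ 5.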

[1] = system: LPS-induced production of NO in RAW 264.7 cells; assay: LPS-induced production of NO; assay type: cell-based, murine; settings: Mus musculus, RAW264.7, read-out: inhibition of LPS-induced production of NO
Summary of the method: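 RAW 264.7 cells, 2 days post-confluence, were pretreated 2 h with compound (DMSO stock into 10% FBS medium). They were then stimulated 16 h with 5 ng/mL E. coli O111:B4 LPS. NO production was estimated as medium nitrite by the Griess reaction.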

THP-1 cells = assay: Cellular uptake and metabolism of α-MG; assay type: in vitro ADME, human; settings: 24 h after addition of α-MG, control cultures; nd: not detected
Summary of the method: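 THP-1 monocytes were differentiated with 100 nM PMA for 48 h, then exposed 24 h to 5.2 μM compound (DMSO stock into 10% FBS medium). Activated cultures were pre-exposed to 5 ng/mL LPS for 4 h and washed with PBS. Spent medium and cells were collected separately, extracted and analysed by RP-HPLC for free and glucuronidated/sulfated xanthones. Amounts are % of initial compound; mean ± SD, n ≥ 5.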

intracellular xanthone, Caco-2 (Caco-2 cells): 100 ± 17 pmol/dish | intracellular xanthone, HepG2 (HepG2 cells): 44 ± 5 pmol/dish
SMILES: COc1c(O)cc2oc3cc4c(c(O)c3c(=O)c2c1CC=C(C)C)C=CC(C)(C)O4 [9-hydroxycalabaxanthone]

SMILES: COC(=O)[C@@H](N)CCCNC(N)=N[N+](=O)[O-] [L-NAME, reference compound]
inhibition at 200 µM [1]: 30%

intracellular xanthone, THP-1 (THP-1 cells): 66 ± 2 pmol/dish
SMILES: COc1c(O)cc2oc3cc(O)c(CC=C(C)C)c(O)c3c(=O)c2c1CCC(C)(C)O [garcinone D]
